Assay results: article PMC5771882 (Biochemistry, 2017)

Key:
[1] = target: BRAF (Homo sapiens, UniProt P15056); assay: LC–MS quantitative chemical proteomic assay; assay type: binding; details: ATP 1 mM
[2] = target: HSP70-1A/B (Homo sapiens, UniProt P0DMV8); assay: LC–MS quantitative chemical proteomic assay; assay type: binding; details: ATP 1 mM
[3] = target: T1, recombinant DGKα (Rattus norvegicus, UniProt P51556); assay: LC–MS quantitative chemical proteomic assay; assay type: binding
[4] = target: T1, recombinant DGKα; assay: DAG phosphorylation substrate assay; assay type: biochemical; details: DGKα-overexpressed HEK293T soluble proteomes
Outline: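 IC50 derived from a dose–response curve of DAG phosphorylation by recombinant DGKα across a range of test compound concentrations. Data are means ± standard error of the mean of two biological replicates, and a 95% confidence interval is given for the IC50.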

T1 sequence (P51556 whole entry): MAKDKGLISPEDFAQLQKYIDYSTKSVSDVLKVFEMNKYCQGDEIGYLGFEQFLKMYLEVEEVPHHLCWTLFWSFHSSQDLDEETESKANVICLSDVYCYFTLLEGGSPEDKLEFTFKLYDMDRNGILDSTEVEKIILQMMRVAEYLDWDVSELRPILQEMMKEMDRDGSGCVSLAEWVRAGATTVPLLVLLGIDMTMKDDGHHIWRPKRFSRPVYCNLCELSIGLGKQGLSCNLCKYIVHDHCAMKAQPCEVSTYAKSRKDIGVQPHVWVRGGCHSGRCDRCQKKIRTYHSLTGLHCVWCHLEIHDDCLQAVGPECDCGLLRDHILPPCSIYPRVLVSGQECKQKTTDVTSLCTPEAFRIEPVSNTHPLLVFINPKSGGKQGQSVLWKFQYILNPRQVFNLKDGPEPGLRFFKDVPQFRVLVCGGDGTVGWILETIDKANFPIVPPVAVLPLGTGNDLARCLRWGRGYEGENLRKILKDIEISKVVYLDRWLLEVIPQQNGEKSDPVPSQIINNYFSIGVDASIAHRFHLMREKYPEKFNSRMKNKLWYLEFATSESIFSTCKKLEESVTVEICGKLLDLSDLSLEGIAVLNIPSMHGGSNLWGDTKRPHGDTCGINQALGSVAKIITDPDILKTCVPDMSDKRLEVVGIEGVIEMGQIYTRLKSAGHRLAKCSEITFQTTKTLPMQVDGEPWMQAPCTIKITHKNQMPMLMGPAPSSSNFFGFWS
Chain of BRAF (P15056 whole entry): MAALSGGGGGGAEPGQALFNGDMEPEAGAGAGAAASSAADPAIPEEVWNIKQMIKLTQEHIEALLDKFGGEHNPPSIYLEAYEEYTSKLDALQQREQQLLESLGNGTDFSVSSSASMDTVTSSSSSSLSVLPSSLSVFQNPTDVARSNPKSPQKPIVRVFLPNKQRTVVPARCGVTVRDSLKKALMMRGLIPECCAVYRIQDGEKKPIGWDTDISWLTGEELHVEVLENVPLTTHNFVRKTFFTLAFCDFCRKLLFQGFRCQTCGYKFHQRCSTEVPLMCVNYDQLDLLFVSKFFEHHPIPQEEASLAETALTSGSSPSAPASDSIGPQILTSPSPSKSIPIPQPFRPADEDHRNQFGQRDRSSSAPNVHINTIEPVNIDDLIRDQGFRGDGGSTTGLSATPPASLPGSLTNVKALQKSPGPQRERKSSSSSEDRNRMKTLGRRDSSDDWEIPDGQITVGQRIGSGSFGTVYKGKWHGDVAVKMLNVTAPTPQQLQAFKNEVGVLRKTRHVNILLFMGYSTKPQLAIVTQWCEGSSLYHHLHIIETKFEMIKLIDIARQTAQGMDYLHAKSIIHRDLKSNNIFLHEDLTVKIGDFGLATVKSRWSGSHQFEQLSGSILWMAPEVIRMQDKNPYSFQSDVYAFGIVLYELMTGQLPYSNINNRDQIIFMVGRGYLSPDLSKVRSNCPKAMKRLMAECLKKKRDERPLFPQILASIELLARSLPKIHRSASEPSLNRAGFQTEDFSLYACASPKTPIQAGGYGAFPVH
Chain of HSP70-1A/B (P0DMV8 whole entry): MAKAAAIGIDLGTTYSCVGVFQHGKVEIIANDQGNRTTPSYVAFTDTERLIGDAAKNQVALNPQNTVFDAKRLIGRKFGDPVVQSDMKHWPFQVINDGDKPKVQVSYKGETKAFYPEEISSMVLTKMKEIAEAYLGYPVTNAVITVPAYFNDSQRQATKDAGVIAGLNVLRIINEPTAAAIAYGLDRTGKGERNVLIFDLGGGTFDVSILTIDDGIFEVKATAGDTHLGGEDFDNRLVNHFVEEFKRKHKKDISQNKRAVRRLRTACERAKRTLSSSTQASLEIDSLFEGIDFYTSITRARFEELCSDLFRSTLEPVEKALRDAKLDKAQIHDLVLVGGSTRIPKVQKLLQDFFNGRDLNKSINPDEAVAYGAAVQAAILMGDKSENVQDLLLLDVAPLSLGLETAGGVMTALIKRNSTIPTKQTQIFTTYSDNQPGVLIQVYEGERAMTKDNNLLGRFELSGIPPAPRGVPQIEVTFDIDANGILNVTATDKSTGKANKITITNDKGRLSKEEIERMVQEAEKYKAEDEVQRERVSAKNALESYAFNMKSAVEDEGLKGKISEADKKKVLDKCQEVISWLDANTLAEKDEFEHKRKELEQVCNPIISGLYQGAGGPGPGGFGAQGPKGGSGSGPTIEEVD

Row | SILAC ratio (SR), BRAF [1] | SILAC ratio (SR), HSP70-1A K56/HSP70-1B K56 [2] | blockade of probe labeling at primary ATP-binding sites (DAGKc/DAGKa) ([3]; RLM001 10 mM, ATP 1 mM) | SILAC ratio (SR), C1-binding site ([3]; free ATP (1 mM)) | blockade of recombinant DGKα catalytic activity [4] | Structure (SMILES)
1 | > 5 | > 5 | near-complete blockade of probe labeling | ~ 2 | – | Nc1ncnc2c1ncn2[C@@H]1O[C@H](COP(=O)(O)OP(=O)(O)OP(=O)(O)O)[C@@H](O)[C@H]1O [ATP]
2 | – | – | – | – | blockade of catalytic activity | Cc1nc2sccn2c(=O)c1CCN1CCC(=C(c2ccccc2)c2ccc(F)cc2)CC1 [R59022]
3 | – | – | – | – | blockade of catalytic activity | Cc1nc2sccn2c(=O)c1CCN1CCC(=C(c2ccc(F)cc2)c2ccc(F)cc2)CC1 [ritanserin]
